Experimental data of several laboratories.

`CC[C@H](C)[C@H](NC(=O)[C@H](CCC(=O)O)NC(=O)[C@H](CO)NC(=O)[C@@H](NC(=O)[C@@H](N)CO)C(C)C)C(=O)N[C@@H](CCC(N)=O)C(=O)N[C@@H](CC(C)C)C(=O)N[C@@H](CCSC)C(=O)N[C@@H](Cc1cnc[nH]1)C(=O)N[C@@H](CC(N)=O)C(=O)N[C@@H](CC(C)C)C(=O)NCC(=O)N[C@@H](CCCCN)C(=O)N[C@@H](Cc1cnc[nH]1)C(=O)N[C@@H](CC(C)C)C(=O)N[C@@H](CC(N)=O)C(=O)N[C@@H](CO)C(=O)N[C@@H](CCSC)C(=O)N[C@@H](CCC(=O)O)C(=O)N[C@@H](CCCN=C(N)N)C(=O)N[C@H](C(=O)N[C@@H](CCC(=O)O)C(=O)N[C@@H](Cc1c[nH]c2ccccc12)C(=O)N[C@@H](CC(C)C)C(=O)N[C@@H](CCCN=C(N)N)C(=O)N[C@@H](CCCCN)C(=O)N[C@@H](CCCCN)C(=O)N[C@@H](CC(C)C)C(=O)N[C@@H](CCC(N)=O)C(=O)N[C@@H](CC(=O)O)C(=O)N[C@H](C(=O)N[C@@H](Cc1cnc[nH]1)C(=O)N[C@@H](CC(N)=O)C(=O)N[C@@H](Cc1ccccc1)C(=O)O)C(C)C)C(C)C` gave a compound remaining of 100% (chemical stability, HPLC; aqueous buffer; 0.5 mg/mL, 5 min, pH 6.5).
The Vd/F of `CCn1c2ccccc2c2cc(-n3nncc3-c3ccccc3)ccc21` is reported as roughly 0.4 L (female BALB/c mouse, plasma; intraperitoneal, 10 mg/kg, single dose).
The Vd of `CC[C@H](C)[C@@H]1NC(=O)[C@@](C)(NC(=O)[C@H](CCCNC(=N)N)NC(=O)[C@H](CC(C)C)NC(=O)[C@@H](NC(=O)[C@H](CCC(N)=O)NC(=O)[C@H](CC(C)C)NC(C)=O)[C@@H](C)O)CCCC=CCCC[C@@](C)(C(=O)N[C@@H](CC(C)C)C(=O)N[C@@H](Cc2ccc3ccccc3c2)C(N)=O)NC(=O)[C@H](CCCNC(=N)N)NC(=O)[C@H](CCC(N)=O)NC1=O` is reported as 0.0946 L/kg (male BALB/c mouse, plasma; intravenous, 15 mg/kg).
For `CC(=O)OCOC(=O)C1CC(C)(C)N([O])C1(C)C` (centres unmarked), the half-life was 34 min (chemical stability; bovine, serum).
For `CC(C)(O)c1ccccc1-c1ccc2[nH]c(/C=C/c3ccc(C(F)(F)F)cc3)nc2c1`, the half-life was 4960 min (male human, plasma; oral, 30 mg, single dose, fasted, healthy volunteers).
`CC(C)n1cc(C#N)c2cc(-n3cc(C(=O)O)cn3)ccc21` has a half-life of 486 min (human, plasma; oral, 25 mg, single dose, fasted, healthy volunteers).
`CC(C)(C)c1ccc(O)c(CN(Cc2cc(C(C)(C)C)ccc2O)C2CCC(NC(N)=O)CC2)c1` (centres unmarked) has a Vd of 2.79 L (male C57BL/6 mouse, plasma; oral, 10 mg/kg, single dose).
The half-life of `CC(=O)N[C@@H](Cc1ccccc1)C(=O)N[C@@H](Cc1ccccc1)C(=O)N[C@@H](C)C(=O)N[C@@H](CC(C)C)C(=O)NCC(=O)N[C@@H](CC(C)C)C(=O)N[C@@H](C)C(=O)NCC(=O)N[C@@H](CC(=O)O)C(=O)N[C@@H](CC(=O)O)C(=O)O` is reported as 518 min (chemical stability; human, plasma; 1 mM, pH 7.4).
For `COCCOc1cnc2ccn([C@H](C)c3nnc4c(F)cc(-c5cnn(C)c5)cn34)c(=O)c2c1`, the half-life was 378 min (human, plasma; oral, 25 mg, multiple doses, once daily, patients).
`C[C@]1(c2nc3c(C(N)=O)cccc3[nH]2)CCCN1` has an AUC(0-inf) of 3.7 µM·h (male rhesus monkey, plasma; oral, 5 mg/kg, single dose).
`COc1ccc([C@@H]2CN(C(=O)[C@@H](O)CO)C[C@@]2(C)[C@@H](C)O)cc1OC1CN(c2ccc(C)cn2)C1` has a half-life of 738 min (human, plasma; oral, 30 mg, single dose, healthy volunteers).
